Experimental data as given in ChEMBL document CHEMBL3400137, “Glycyrrhizic acid derivatives as influenza A/H1N1 virus inhibitors” (Bioorg Med Chem Lett, 2015).

Columns and labels:
[1] = Antiviral activity against influenza A virus (A/California/07/09(H1N1)) pdm09 infected in MDCK cells assessed as decrease in virus titer by hemagglutination assay in presence of 1% suspension of chicken erythrocytes; type: functional, Influenza A virus (A/California/07/2009(H1N1)); conditions: read-out: CD50 (the source's name)
Summary of the method: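 MDCK cells were pre-treated for 1 h at 37 °C with serial twofold compound dilutions in MEM containing 2 mM arginine, 2 mM glutamine and 2 μg/mL trypsin, then infected. Untreated infected cells served as control. Virus yield in the supernatant was read by end-point dilution hemagglutination. ED50 was the concentration giving a two-fold drop in virus production versus control. Values are means.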

[2] = Selectivity index, CTD50 for MDCK cells to EC50 for influenza A virus (A/California/07/09(H1N1)) pdm09 infected in MDCK cells; type: toxicity, cell-based; conditions: dog; for selectivity ratio: read-out: Selectivity Index; for Selectivity Index: mdck
[3] = test system: MDCK; assay: Cytotoxicity against MDCK cells assessed as reduction in cell viability after 48 hrs by MTT assay; type: cell-based, Canis lupus familiaris
Summary of the method: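 Compounds were taken from 5 mg/mL DMSO stocks and diluted twofold in MEM. They were applied to washed, serum-free MDCK monolayers (grown in MEM with 5% fetal calf serum) for 48 h at 37 °C. Cells were then PBS-washed and given 0.5 mg/mL MTT for 60 min at 37 °C in 5% CO2. Formazan was dissolved in DMSO and read at 535 nm. CTD50 was estimated from these readings. Values are means.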

Structure (SMILES)	CC50 ([1]; Influenza A virus, pdm09, MDCK)	selectivity ratio [2]	CC50 [1]	Selectivity Index [2]	EC50 [3]
COC(=O)[C@H](Cc1ccccc1)NC(=O)[C@H]1O[C@@H](O[C@H]2[C@H](O[C@H]3CC[C@]4(C)[C@H]5C(=O)C=C6[C@@H]7C[C@@](C)(C(=O)N[C@@H](Cc8ccccc8)C(=O)OC)CC[C@]7(C)CC[C@@]6(C)[C@]5(C)CC[C@H]4C3(C)C)O[C@H](C(=O)N[C@@H](Cc3ccccc3)C(=O)OC)[C@@H](O)[C@@H]2O)[C@H](O)[C@@H](O)[C@@H]1O	133 µM	28	–	–	–
CC1(C)[C@@H](O[C@@H]2O[C@H](C(=O)N[C@@H](CSCc3ccccc3)C(=O)O)[C@@H](O)[C@H](O)[C@H]2O[C@@H]2O[C@H](C(=O)N[C@@H](CSCc3ccccc3)C(=O)O)[C@@H](O)[C@H](O)[C@H]2O)CC[C@]2(C)[C@H]3C(=O)C=C4[C@@H]5C[C@@](C)(C(=O)O)CC[C@]5(C)CC[C@@]4(C)[C@]3(C)CC[C@@H]12	248 µM	71	–	–	–
COC(=O)[C@H](Cc1c[nH]cn1)NC(=O)[C@H]1O[C@@H](O[C@H]2[C@H](O[C@H]3CC[C@]4(C)[C@H]5C(=O)C=C6[C@@H]7C[C@@](C)(C(=O)O)CC[C@]7(C)CC[C@@]6(C)[C@]5(C)CC[C@H]4C3(C)C)O[C@H](C(=O)N[C@@H](Cc3c[nH]cn3)C(=O)OC)[C@@H](O)[C@@H]2O)[C@H](O)[C@@H](O)[C@@H]1O	298 µM	15	–	–	–
COC(=O)[C@H](Cc1ccc(O)cc1)NC(=O)[C@H]1O[C@@H](O[C@H]2[C@H](O[C@H]3CC[C@]4(C)[C@H]5C(=O)C=C6[C@@H]7C[C@@](C)(C(=O)O)CC[C@]7(C)CC[C@@]6(C)[C@]5(C)CC[C@H]4C3(C)C)O[C@H](C(=O)N[C@@H](Cc3ccc(O)cc3)C(=O)OC)[C@@H](O)[C@@H]2O)[C@H](O)[C@@H](O)[C@@H]1O	255 µM	38	–	–	–
COC(=O)[C@@H](NC(=O)[C@H]1O[C@@H](O[C@H]2[C@H](O[C@H]3CC[C@]4(C)[C@H]5C(=O)C=C6[C@@H]7C[C@@](C)(C(=O)O)CC[C@]7(C)CC[C@@]6(C)[C@]5(C)CC[C@H]4C3(C)C)O[C@H](C(=O)N[C@H](C(=O)OC)C(C)C)[C@@H](O)[C@@H]2O)[C@H](O)[C@@H](O)[C@@H]1O)C(C)C	29.1 µM	5	–	–	–
COC(=O)[C@@]1(C)CC[C@]2(C)CC[C@]3(C)C(=CC(=O)[C@@H]4[C@@]5(C)CC[C@H](O[C@@H]6O[C@H](CO)[C@@H](O)[C@H](O)[C@H]6O[C@@H]6O[C@H](CO)[C@@H](O)[C@H](O)[C@H]6O)C(C)(C)[C@@H]5CC[C@]43C)[C@@H]2C1	371 µM	5	–	–	–
COC(=O)C[C@H](NC(=O)[C@H]1O[C@@H](O[C@H]2[C@H](O[C@H]3CC[C@]4(C)[C@H]5C(=O)C=C6[C@H]7C[C@@](C)(C(=O)O)CC[C@]7(C)CC[C@@]6(C)[C@]5(C)CC[C@H]4C3(C)C)O[C@H](C(=O)N[C@@H](CC(=O)OC)C(=O)O)[C@@H](O)[C@@H]2O)[C@H](O)[C@@H](O)[C@@H]1O)C(=O)O	58.3 µM	12	–	–	–
CC1(C)[C@@H](O[C@@H]2O[C@H](C(=O)N[C@@H](CCCCNC(=O)OCc3ccccc3)C(=O)O)[C@@H](O)[C@H](O)[C@H]2O[C@@H]2O[C@H](C(=O)N[C@@H](CCCCNC(=O)OCc3ccccc3)C(=O)O)[C@@H](O)[C@H](O)[C@H]2O)CC[C@]2(C)[C@H]3C(=O)C=C4[C@@H]5C[C@@](C)(C(=O)O)CC[C@]5(C)CC[C@@]4(C)[C@]3(C)CC[C@@H]12	155 µM	3	–	–	–
COC(=O)C[C@H](NC(=O)[C@H]1O[C@@H](O[C@H]2[C@H](O[C@H]3CC[C@]4(C)[C@H]5C(=O)C=C6[C@@H]7C[C@@](C)(C(=O)O)CC[C@]7(C)CC[C@@]6(C)[C@]5(C)CC[C@H]4C3(C)C)O[C@H](C(=O)N[C@@H](CC(=O)OC)C(=O)OC)[C@@H](O)[C@@H]2O)[C@H](O)[C@@H](O)[C@@H]1O)C(=O)OC	37.3 µM	1	–	–	–
CC1(C)[C@@H](O[C@H]2O[C@H](C(=O)O)[C@@H](O)[C@H](O)[C@H]2O[C@@H]2O[C@H](C(=O)O)[C@@H](O)[C@H](O)[C@H]2O)CC[C@]2(C)[C@H]3C(=O)C=C4[C@@H]5C[C@@](C)(C(=O)O)CC[C@]5(C)CC[C@@]4(C)[C@]3(C)CC[C@@H]12 [GLYCYRRHIZIN]	–	–	365 µM	1	365 µM
COC(=O)[C@H](Cc1ccccc1)NC(=O)[C@H]1O[C@@H](O[C@H]2[C@H](O[C@H]3CC[C@]4(C)[C@H]5C(=O)C=C6[C@@H]7C[C@@](C)(C(=O)O)CC[C@]7(C)CC[C@@]6(C)[C@]5(C)CC[C@H]4C3(C)C)O[C@H](C(=O)N[C@@H](Cc3ccccc3)C(=O)OC)[C@@H](O)[C@@H]2O)[C@H](O)[C@@H](O)[C@@H]1O	262 µM	61	–	–	–
CC(N)C12CC3CC(CC(C3)C1)C2 (stereo not drawn) [RIMANTADINE]	334 µM	5	–	–	–
COC(=O)[C@H](Cc1ccc(O)cc1)NC(=O)[C@H]1O[C@@H](O[C@H]2[C@H](O[C@H]3CC[C@]4(C)[C@H]5C(=O)C=C6[C@@H]7C[C@@](C)(C(=O)N[C@@H](Cc8ccc(O)cc8)C(=O)OC)CC[C@]7(C)CC[C@@]6(C)[C@]5(C)CC[C@H]4C3(C)C)O[C@H](C(=O)N[C@@H](Cc3ccc(O)cc3)C(=O)OC)[C@@H](O)[C@@H]2O)[C@H](O)[C@@H](O)[C@@H]1O	160 µM	18	–	–	–
CC1(C)[C@@H](O[C@@H]2O[C@H](C(=O)O)[C@@H](O)[C@H](O)[C@H]2O[C@@H]2O[C@H](C(=O)O)[C@@H](O)[C@H](O)[C@H]2O)CC[C@]2(C)C3=CC=C4[C@@H]5C[C@@](C)(C(=O)O)CC[C@]5(C)CC[C@@]4(C)[C@]3(C)CC[C@@H]12	21.4 µM	10	–	–	–
CC1(C)[C@@H](O[C@@H]2O[C@H](C(=O)N[C@@H]3O[C@H](CO)[C@@H](O)[C@H](O)[C@H]3O)[C@@H](O)[C@H](O)[C@H]2O[C@@H]2O[C@H](C(=O)N[C@@H]3O[C@H](CO)[C@@H](O)[C@H](O)[C@H]3O)[C@@H](O)[C@H](O)[C@H]2O)CC[C@]2(C)[C@H]3C(=O)C=C4[C@@H]5C[C@@](C)(C(=O)O)CC[C@]5(C)CC[C@@]4(C)[C@]3(C)CC[C@@H]12	259 µM	36	–	–	–
CC[C@H](C)[C@H](NC(=O)[C@H]1O[C@@H](O[C@H]2[C@H](O[C@H]3CC[C@]4(C)[C@H]5C(=O)C=C6[C@@H]7C[C@@](C)(C(=O)N[C@H](C(=O)OC)[C@@H](C)CC)CC[C@]7(C)CC[C@@]6(C)[C@]5(C)CC[C@H]4C3(C)C)O[C@H](C(=O)N[C@H](C(=O)OC)[C@@H](C)CC)[C@@H](O)[C@@H]2O)[C@H](O)[C@@H](O)[C@@H]1O)C(=O)OC	16.4 µM	6	–	–	–
CC1(C)[C@@H](OC2O[C@H](C(=O)O)[C@@H](O)[C@H](O)[C@H]2O[C@@H]2O[C@H](C(=O)O)[C@@H](O)[C@H](O)[C@H]2O)CC[C@]2(C)[C@H]3C(=O)C=C4C5C[C@@](C)(C(=O)O)CC[C@]5(C)CC[C@@]4(C)[C@]3(C)CC[C@@H]12 (single isomer, unassigned) [GLYCYRRHIZIN]	–	–	47.5 µM	3	15.2 µM
COC(=O)C[C@H](NC(=O)[C@H]1O[C@@H](O[C@H]2[C@H](O[C@H]3CC[C@]4(C)[C@H]5C(=O)C=C6[C@H]7C[C@@](C)(C(=O)O)CC[C@]7(C)CC[C@@]6(C)[C@]5(C)CC[C@H]4C3(C)C)O[C@H](C(=O)N[C@@H](CC(=O)OC)C(=O)OC)[C@@H](O)[C@@H]2O)[C@H](O)[C@@H](O)[C@@H]1O)C(=O)OC	38 µM	4	–	–	–
